# Measurements collected from several papers.
# Compare with care: the assays were run in different laboratories.
# Cell line: Vero
# Effect on: cell growth or viability
SMILES,technique,time,CC50 [µM]
CCOC(=O)c1c(NCc2ccc(SC)cc2)c2cccc(C)c2[nH]c1=O,MTS,48 h,> 100
COC(=O)N[C@H](C(=O)N1C[C@H](n2cc(-c3ccccc3)nn2)C[C@H]1c1ncc(-c2ccc(-c3ccc(-c4cnc([C@@H]5C[C@@H](n6cc(-c7ccccc7)nn6)CN5C(=O)[C@@H](NC(=O)OC)C(C)C)[nH]4)cc3)cc2)[nH]1)C(C)C,,,> 100
CCN(CC)CCNC(=O)c1c(C)[nH]c(/C=C2\C(=O)Nc3ccc(F)cc32)c1C,resazurin,,25
Clc1ccc(C(Cn2ccnc2)OCc2csc3c(Cl)cccc23)c(Cl)c1 (stereo not drawn),WST-1,18 h,~21.2
CC(C)(C)[C@H](NS(=O)(=O)C(F)(F)F)C(=O)N1[C@@H]2CC[C@@H](C2)[C@H]1C(=O)N[C@@H](C[C@@H]1CCNC1=O)C(=O)c1nc2ccccc2s1,,48 h,> 50
O=C(NCc1ccc(F)cc1)c1cccc(Nc2ccc(-c3ccccc3)nn2)c1,MTS,48 h,> 100
COc1cc2ncnc(Nc3ccc(F)c(Cl)c3)c2cc1OCCCN1CCOCC1,resazurin,,> 60
FC(F)(F)c1cccc(Nc2nc(NCCOc3ccccc3)nc3[nH]cnc23)c1,ATP luminescence,,> 200
C#Cc1cccc(Nc2ncnc3cc(OCCOC)c(OCCOC)cc23)c1,resazurin,,> 60
CC(C)(C)NC(=O)N[C@H](C(=O)N1C[C@H]2[C@@H]([C@H]1C(=O)NC(CC1CCC1)C(=O)C(N)=O)C2(C)C)C(C)(C)C (stereo partly drawn),neutral red,48 h,> 100
COc1ccc(C[C@H](NC(=O)[C@H](C)NC(=O)CN2CCOCC2)C(=O)N[C@@H](Cc2ccccc2)C(=O)C(=O)Nc2ccccc2)cc1,ATP luminescence,48 h,71.1
CCC(CC)COC(=O)[C@H](C)N[P@](=O)(OC[C@H]1O[C@@](C#N)(c2ccc3c(N)ncnn23)[C@H](O)[C@@H]1O)Oc1ccccc1,,,> 13
CC(C)C[C@H](NC(=O)OCc1ccccc1)C(=O)N[C@@H](CC(C)C)C(=O)N[C@@H](CC(C)C)C(=O)C(=O)Nc1ccccc1,ATP luminescence,48 h,16
C=C(c1ccc(C(=O)O)cc1)c1cc2c(cc1C)C(C)(C)CCC2(C)C,WST-1,18 h,> 40
COC(=O)N[C@H](C(=O)N1C[C@@H](n2cc(C(=O)OC)nn2)C[C@H]1c1ncc(-c2ccc(-c3ccc(-c4cnc([C@@H]5C[C@H](n6cc(C(=O)OC)nn6)CN5C(=O)[C@@H](NC(=O)OC)C(C)C)[nH]4)cc3)cc2)[nH]1)C(C)C,,,> 100
